The record followed here is ChEMBL document CHEMBL4184223 (Bioorg Med Chem Lett, 2018).

The subject of series [1] is Cortical neurone. Put plainly: Neuroprotective activity against amyloid beta (1 to 42) peptide-induced cytotoxicty in CD1 mouse primary cortical neurons assessed as increase in cell viability at 0.1 to 10 uM pre-incubated for 1 hr before amyloid beta (1 to 42) addition and measured after 24 hrs by CCK8 assay. In kind it is functional, cell-based. (In general: Formazan colour is commonly taken as a measure of viable cells.)

Series [2] concerns Cortical neurone. Put plainly: Toxicity in CD1 mouse primary cortical neurons assessed as effect on cell viability at 0.01 to 1 uM incubated for 24 hrs by CCK8 assay. Type of series: cell-based. Put shortly: (§1)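 Primary cortical neuron cultures were given compound alone across a concentration range, without Aβ. Cell viability was measured by CCK8 and expressed as percent reduction in viable cells. Data are mean ± SD of three independent experiments.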

The nature of series [3]: Toxicity in CD1 mouse primary cortical neurons assessed as effect on cell viability at 100 nM incubated for 24 hrs by CCK8 assay. In kind it is cell-based, Cortical neurone. To be noted: read-out: Activity. The method, boiled down:
(§2)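 Primary cortical neuron cultures were exposed to compound alone at the stated concentration. Viability was measured by CCK8 and expressed as the percentage reduction in viable cells.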

Series [4] relates to Cortical neurone. Put plainly: Neuroprotective activity against amyloid beta (1 to 42) peptide-induced cytotoxicty in CD1 mouse primary cortical neurons assessed as increase in cell viability at 0.01 to 1 nM pre-incubated for 1 hr before amyloid beta (1 to 42) addition and measured after 24 hrs by CCK8 assay. In kind it is functional.
Series [5] can be described thus: Toxicity in CD1 mouse primary cortical neurons assessed as effect on cell viability at 50 nM incubated for 24 hrs by CCK8 assay. In kind it is cell-based, Cortical neurone. As to conditions: read-out: Activity. Put shortly: as §2
For series [6], the system named is BV-2 (Mus musculus). As to the kind of experiment: Antiinflammatory activity in mouse BV-2 cells assessed as inhibition of LPS-induced TNF-alpha production pre-incubated for 1 hr before LPS stimulation for 23 hrs by ELISA method.
For series [7], the system named is Cortical neurone. As to the kind of experiment: Neuroprotective activity against amyloid beta (1 to 42) peptide-induced cytotoxicty in CD1 mouse primary cortical neurons assessed as increase in cell viability at 0.01 nM pre-incubated for 1 hr before amyloid beta (1 to 42) addition and measured after 24 hrs by CCK8 assay. In kind it is functional.
The nature of series [8]: Toxicity in CD1 mouse primary cortical neurons assessed as effect on cell viability at 25 nM incubated for 24 hrs by CCK8 assay. In kind it is cell-based, Cortical neurone. As to conditions: read-out: Activity. The method, boiled down: as §2
A short description of series [9]: Stability in neurobasal cell culture medium supplemented with B-27 and N2 assessed as compound hydrolysis by LC-HR MS method. Type of series: physicochemical. As to conditions: read-out: Drug degradation. Put shortly:
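Compound was incubated in neurobasal culture medium containing B-27 and N2 at 37 °C for 24 h, with no enzyme present. The remaining compound concentration was then quantified by LC-HRMS.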

Series [10] relates to Cortical neurone. As to the kind of experiment: Neuroprotective activity against amyloid beta (1 to 42) peptide-induced cytotoxicty in CD1 mouse primary cortical neurons assessed as increase in cell viability at 1 to 10 nM pre-incubated for 1 hr before amyloid beta (1 to 42) addition and measured after 24 hrs by CCK8 assay. In kind it is functional, cell-based.
Series [11] is described as follows: Toxicity in African green monkey CV1 cells assessed as effect on cell viability incubated for 24 hrs by CCK8 assay.
The subject of series [12] is BV-2 (Mus musculus). As to the kind of experiment: Antiinflammatory activity in mouse BV-2 cells assessed as inhibition of LPS-induced TNF-alpha production at 20 nM pre-incubated for 1 hr before LPS stimulation for 23 hrs by ELISA method. A general note: An ELISA detects its analyte on a solid surface through an enzyme-linked reagent.
The test system of series [13] is BV-2 (Mus musculus). Put plainly: Antiinflammatory activity in mouse BV-2 cells assessed as inhibition of LPS-induced TNF-alpha production at 10 to 1000 nM pre-incubated for 1 hr before LPS stimulation for 23 hrs by ELISA method.
In series [14] the test system is Cortical neurone. As to the kind of experiment: Toxicity in CD1 mouse primary cortical neurons assessed as effect on cell viability at =< 10 nM incubated for 24 hrs by CCK8 assay. In kind it is cell-based. Put shortly:
as §1

For series [15], the system named is BV-2 (Mus musculus). As to the kind of experiment: Antiinflammatory activity in mouse BV-2 cells assessed as inhibition of LPS-induced TNF-alpha production at 10 nM pre-incubated for 1 hr before LPS stimulation for 23 hrs by ELISA method.
Series [16] has as its system Cortical neurone. Put plainly: Neuroprotective activity against amyloid beta (1 to 42) peptide-induced cytotoxicty in CD1 mouse primary cortical neurons assessed as increase in cell viability at 100 to 1000 nM pre-incubated for 1 hr before amyloid beta (1 to 42) addition and measured after 24 hrs by CCK8 assay. Type of series: functional, cell-based.
Series [17] relates to Cortical neurone. As to the kind of experiment: Toxicity in CD1 mouse primary cortical neurons assessed as effect on cell viability at 1000 nM incubated for 24 hrs by CCK8 assay. As to conditions: 1 µM. In kind it is cell-based. Put shortly:
as §1

The source made the active and inactive calls. No cut-off for these calls is given here.

For `CC(C)[C@]1(O)[C@H](F)[C@@H]2O[C@]23[C@]2(O[C@H]2C[C@H]2C4=C(CC[C@@]23C)C(=O)OC4)[C@@H]1O`, the outcome in series [1] was Active. The Activity result in series [2] is recorded as “Non-Toxic”.

As to `CC(C)[C@]12O[C@H]1[C@@H]1O[C@]13[C@]1(O[C@H]1C[C@H]1C4=C(CC[C@@]13C)C(=O)OC4)[C@@H]2O` [TRIPTOLIDE], in series [3], the viability at 24 h, 0.1 µM worked out at 76.5%. Also, the results for the Activity in [4], in series [6] and in [7] were 100%, “Dose-dependent effect” and 100%, respectively. Besides, the viability at 24 h, 0.05 µM in series [5] worked out at 62.8%. For the same compound, the viability at 24 h, 0.025 µM in [8] turned out to be 27.2%. In addition, in series [9], the degraded was found to be 13%.

Regarding `CC(C)[C@]12O[C@H]1[C@@H]1O[C@@]13[C@@]1(C)CCC4=C(COC4=O)[C@@H]1CC[C@@]3(O)[C@@H]2O`, the Activity result in [2] and in series [11] was “Non-Toxic” throughout. The result in series [10] was Active.

For `CC(C)[C@]12O[C@H]1[C@@H]1O[C@@]13[C@@]1(C)CCC4=C(COC4=O)[C@@H]1C[C@@H]1O[C@@]13C2=O` [TRIPTONIDE], the result in series [1] was inactive. For the same compound, the inhibition (usually the relative decrease from the control value, in per cent) at 0.02 µM in series [12] was found to be 100%. Moreover, in [11], the Activity result was “Non-Toxic”.

Consider `CC(C)C1=C[C@@H]2O[C@@]23[C@@]2(C)CCC4=C(COC4=O)[C@@H]2C[C@@H]2O[C@@]23C1=O`, for which the Activity entry is “Non-Toxic” in series [2], “Dose-dependent effect” in [6] and “Non-Toxic” in series [11]. In addition, in [10], the result was Active. The outcome in series [13] was inactive.

For `CC(C)[C@]1(O)[C@H](O)[C@@H]2O[C@]23[C@]2(O[C@H]2C[C@H]2C4=C(CC[C@@]23C)C(=O)OC4)[C@@H]1O`, the result in series [1] was Active. The Activity result in series [2] was “Non-Toxic”.

On to `CC(C)[C@]12O[C@H]1[C@@H]1O[C@]13[C@]1(O[C@H]1C[C@H]1C4=C(CC[C@@]13C)C(=O)OC4)[C@H]2F`, for which the outcome in [4] was inactive. The Activity entry is “Dose-dependent effect” in series [6] and “Non-Toxic” in [11]. Moreover, the inhibition at 0.02 µM in series [12] is 100%.

Consider `CC(C)[C@]12O[C@H]1[C@@H]1O[C@]13[C@]1(O[C@H]1C[C@H]1C4=C(CC[C@@]13C)C(=O)OC4)[C@@H]2OC(=O)NC12CC3CC(C)(CC(C)(C3)C1)C2`, for which the viability at 24 h, 0.1 µM in series [3] worked out at 73.5%. In addition, the Activity entry was “Dose-dependent effect” in [4]; “Dose-dependent effect” in [6]; “Non-Toxic” in series [14]; 100% in [7]; “Non-Toxic” in series [11]. Besides, the viability at 24 h, 0.05 µM in [5] worked out at 32.8%. Further, the inhibition at 0.01 µM in series [15] stood at 100%. Also, in series [8], the viability at 24 h, 0.025 µM is 7.7%. In addition, the degraded in series [9] is 13%.

As to `CC(C)[C@]12O[C@H]1[C@@H]1O[C@]13[C@]1(O[C@H]1C[C@H]1C4=C(CC[C@@]13C)C(=O)OC4)[C@@H]2OC(=O)NC(C)(C)C`, the result in [16] was inactive. In addition, the Activity result in [17] is on record as “Toxic”.
